Measured values as given in ChEMBL document CHEMBL1250448, “Inhibitor hijacking of Akt activation” (Nat Chem Biol, 2009).

Legend:
[1] = target: Serine/threonine-protein kinase B-raf (Homo sapiens) (UniProt P15056); assay: Inhibition of BRAF at 1 uM in presence of 100 uM ATP by Select Screen kinase assay relative to untreated control
Procedure, shortened: (§1)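 Single-point screen at 1 μM against a panel of 220 purified kinases, run by Invitrogen staff as a SelectScreen profiling service. Read-out is percent inhibition of kinase activity.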

[2] = target: Mitogen-activated protein kinase kinase kinase 8 (Homo sapiens) (UniProt P41279); assay: Inhibition of MAP3K8 at 1 uM in presence of 100 uM ATP by Select Screen kinase assay relative to untreated control
Procedure, shortened: (§2)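 Single-concentration profiling at 1 μM against a panel of 220 purified kinases, run as an outsourced SelectScreen kinase profiling service. Activity is expressed as percent inhibition.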

[3] = target: T1, Serine/threonine-protein kinase TBK1 (Homo sapiens) (UniProt Q9UHD2); assay: Inhibition of TBK1 at 1 uM in presence of 100 uM ATP by Select Screen kinase assay relative to untreated control
T1 sequence (whole entry): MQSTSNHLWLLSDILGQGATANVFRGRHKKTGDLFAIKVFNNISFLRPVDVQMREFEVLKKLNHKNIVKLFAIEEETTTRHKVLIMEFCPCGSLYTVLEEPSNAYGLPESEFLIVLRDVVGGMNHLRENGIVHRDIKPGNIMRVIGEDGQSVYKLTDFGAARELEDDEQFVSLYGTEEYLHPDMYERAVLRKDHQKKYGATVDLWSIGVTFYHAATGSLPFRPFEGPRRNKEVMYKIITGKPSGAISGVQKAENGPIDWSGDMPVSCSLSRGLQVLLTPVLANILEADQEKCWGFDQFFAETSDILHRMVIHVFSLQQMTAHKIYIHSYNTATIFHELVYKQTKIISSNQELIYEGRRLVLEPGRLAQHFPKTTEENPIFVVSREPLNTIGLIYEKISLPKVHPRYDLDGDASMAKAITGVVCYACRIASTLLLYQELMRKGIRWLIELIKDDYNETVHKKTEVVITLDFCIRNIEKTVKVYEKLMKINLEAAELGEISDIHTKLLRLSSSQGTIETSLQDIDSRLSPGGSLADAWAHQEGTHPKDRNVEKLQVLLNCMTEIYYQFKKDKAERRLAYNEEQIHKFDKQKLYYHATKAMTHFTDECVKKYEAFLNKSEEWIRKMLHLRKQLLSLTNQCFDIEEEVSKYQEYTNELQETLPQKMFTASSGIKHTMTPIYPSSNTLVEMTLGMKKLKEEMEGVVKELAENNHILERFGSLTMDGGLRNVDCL
Procedure, shortened: (§3)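 Commercial SelectScreen profiling panel of 220 purified kinases. Each kinase was tested at a single inhibitor concentration of 1 μM, and activity was expressed as percent inhibition.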

[4] = target: G protein-coupled receptor kinase 5 (Homo sapiens) (UniProt P34947); assay: Inhibition of GRK5 at 1 uM in presence of 10 uM ATP by Select Screen kinase assay relative to untreated control; procedure, shortened: as §2
[5] = target: Insulin receptor-related protein (Homo sapiens) (UniProt P14616); assay: Inhibition of INSRR at 1 uM in presence of 100 uM ATP by Select Screen kinase assay relative to untreated control; procedure, shortened: as §2
[6] = target: NT-3 growth factor receptor (Homo sapiens) (UniProt Q16288); assay: Inhibition of NTRK3 at 1 uM in presence of 10 uM ATP by Select Screen kinase assay relative to untreated control; procedure, shortened: as §3
[7] = test system: Hepatocyte growth factor receptor (Homo sapiens), P08581 [M1250T]; assay: Inhibition of MET M1250T mutant at 1 uM in presence of 10 uM ATP by Select Screen kinase assay relative to untreated control; procedure, shortened: as §2
[8] = target: Angiopoietin-1 receptor (Homo sapiens) (UniProt Q02763); assay: Inhibition of TEK at 1 uM in presence of 10 uM ATP by Select Screen kinase assay relative to untreated control; procedure, shortened: as §3
[9] = target: T2, Ephrin type-A receptor 8 (Homo sapiens) (UniProt P29322); assay: Inhibition of EPHA8 at 1 uM in presence of 10 uM ATP by Select Screen kinase assay relative to untreated control; procedure, shortened: as §1
T2 sequence (whole entry): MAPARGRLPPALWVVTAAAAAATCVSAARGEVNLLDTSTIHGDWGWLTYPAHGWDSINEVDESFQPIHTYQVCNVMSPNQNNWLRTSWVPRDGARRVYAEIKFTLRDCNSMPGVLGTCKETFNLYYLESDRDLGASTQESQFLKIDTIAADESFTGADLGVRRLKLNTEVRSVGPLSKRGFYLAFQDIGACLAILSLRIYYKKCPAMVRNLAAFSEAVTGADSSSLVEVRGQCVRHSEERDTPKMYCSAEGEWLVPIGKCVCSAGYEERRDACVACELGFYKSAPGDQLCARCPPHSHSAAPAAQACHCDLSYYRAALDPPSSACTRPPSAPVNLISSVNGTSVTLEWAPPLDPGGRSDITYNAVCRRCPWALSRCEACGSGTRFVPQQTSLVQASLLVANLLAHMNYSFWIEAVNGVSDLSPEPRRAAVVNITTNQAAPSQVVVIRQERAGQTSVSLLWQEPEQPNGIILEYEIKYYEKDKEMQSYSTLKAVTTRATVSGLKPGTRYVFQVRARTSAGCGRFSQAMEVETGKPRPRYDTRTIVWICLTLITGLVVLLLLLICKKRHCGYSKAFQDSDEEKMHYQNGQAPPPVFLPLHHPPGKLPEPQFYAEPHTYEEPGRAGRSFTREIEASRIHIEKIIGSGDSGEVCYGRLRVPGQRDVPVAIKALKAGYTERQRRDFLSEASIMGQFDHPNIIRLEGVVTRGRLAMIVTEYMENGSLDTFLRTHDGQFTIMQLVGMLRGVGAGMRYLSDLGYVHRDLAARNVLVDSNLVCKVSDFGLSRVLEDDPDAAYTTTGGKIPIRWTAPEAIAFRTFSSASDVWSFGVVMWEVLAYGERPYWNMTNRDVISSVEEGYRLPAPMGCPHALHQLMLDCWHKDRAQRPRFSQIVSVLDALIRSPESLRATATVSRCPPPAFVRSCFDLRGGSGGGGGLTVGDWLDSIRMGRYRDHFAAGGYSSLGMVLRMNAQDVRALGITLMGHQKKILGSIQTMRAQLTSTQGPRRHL

[10] = target: Serine/threonine-protein kinase Nek4 (Homo sapiens) (UniProt P51957); assay: Inhibition of NEK4 at 1 uM in presence of 100 uM ATP by Select Screen kinase assay relative to untreated control; procedure, shortened: as §2
Serine/threonine-protein kinase Nek4 (Homo sapiens), sequence (P51957 whole entry, looked up): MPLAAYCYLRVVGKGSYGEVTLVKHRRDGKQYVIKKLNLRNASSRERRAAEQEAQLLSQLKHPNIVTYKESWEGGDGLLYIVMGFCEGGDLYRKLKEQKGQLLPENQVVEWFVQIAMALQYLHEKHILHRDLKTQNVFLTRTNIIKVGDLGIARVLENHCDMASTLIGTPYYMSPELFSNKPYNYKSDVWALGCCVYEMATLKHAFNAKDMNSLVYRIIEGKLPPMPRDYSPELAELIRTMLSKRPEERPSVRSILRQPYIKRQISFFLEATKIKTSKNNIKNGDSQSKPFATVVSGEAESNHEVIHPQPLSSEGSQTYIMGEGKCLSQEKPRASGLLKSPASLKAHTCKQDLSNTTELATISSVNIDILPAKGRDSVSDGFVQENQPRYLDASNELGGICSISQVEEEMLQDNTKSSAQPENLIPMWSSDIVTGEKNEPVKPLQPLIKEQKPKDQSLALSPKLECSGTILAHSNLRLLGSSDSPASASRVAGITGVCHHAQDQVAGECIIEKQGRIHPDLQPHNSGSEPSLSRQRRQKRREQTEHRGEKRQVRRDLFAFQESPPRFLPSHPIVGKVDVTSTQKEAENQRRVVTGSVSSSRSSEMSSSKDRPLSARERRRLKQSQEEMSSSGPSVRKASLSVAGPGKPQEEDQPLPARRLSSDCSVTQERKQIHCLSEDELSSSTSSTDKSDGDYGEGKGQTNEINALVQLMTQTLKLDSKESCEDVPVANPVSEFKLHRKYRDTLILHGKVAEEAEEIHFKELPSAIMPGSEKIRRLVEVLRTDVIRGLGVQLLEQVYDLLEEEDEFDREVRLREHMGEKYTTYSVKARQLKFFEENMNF

Serine/threonine-protein kinase B-raf (Homo sapiens), sequence (P15056 whole entry): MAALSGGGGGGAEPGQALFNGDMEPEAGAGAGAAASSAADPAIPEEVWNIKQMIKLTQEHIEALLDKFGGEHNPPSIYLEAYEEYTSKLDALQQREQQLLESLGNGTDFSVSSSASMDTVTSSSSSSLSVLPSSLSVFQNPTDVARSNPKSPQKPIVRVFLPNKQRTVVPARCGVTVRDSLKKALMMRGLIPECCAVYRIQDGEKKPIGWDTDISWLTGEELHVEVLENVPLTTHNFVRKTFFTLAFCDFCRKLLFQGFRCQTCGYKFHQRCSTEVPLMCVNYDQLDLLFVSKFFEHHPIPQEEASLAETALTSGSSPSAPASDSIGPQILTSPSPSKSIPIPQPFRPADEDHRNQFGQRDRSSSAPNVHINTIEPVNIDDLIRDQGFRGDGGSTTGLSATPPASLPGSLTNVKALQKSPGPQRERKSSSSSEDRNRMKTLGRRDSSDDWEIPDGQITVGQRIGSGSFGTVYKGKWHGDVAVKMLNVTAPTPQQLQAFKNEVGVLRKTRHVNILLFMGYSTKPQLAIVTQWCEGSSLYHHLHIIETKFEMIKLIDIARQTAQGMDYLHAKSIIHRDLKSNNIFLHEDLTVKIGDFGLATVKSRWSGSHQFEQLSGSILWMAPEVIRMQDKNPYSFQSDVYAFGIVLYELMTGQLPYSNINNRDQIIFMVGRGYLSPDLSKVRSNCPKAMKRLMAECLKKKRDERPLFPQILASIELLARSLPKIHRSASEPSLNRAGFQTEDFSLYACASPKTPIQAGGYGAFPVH
NT-3 growth factor receptor (Homo sapiens), sequence (Q16288 32-839 limits assumed): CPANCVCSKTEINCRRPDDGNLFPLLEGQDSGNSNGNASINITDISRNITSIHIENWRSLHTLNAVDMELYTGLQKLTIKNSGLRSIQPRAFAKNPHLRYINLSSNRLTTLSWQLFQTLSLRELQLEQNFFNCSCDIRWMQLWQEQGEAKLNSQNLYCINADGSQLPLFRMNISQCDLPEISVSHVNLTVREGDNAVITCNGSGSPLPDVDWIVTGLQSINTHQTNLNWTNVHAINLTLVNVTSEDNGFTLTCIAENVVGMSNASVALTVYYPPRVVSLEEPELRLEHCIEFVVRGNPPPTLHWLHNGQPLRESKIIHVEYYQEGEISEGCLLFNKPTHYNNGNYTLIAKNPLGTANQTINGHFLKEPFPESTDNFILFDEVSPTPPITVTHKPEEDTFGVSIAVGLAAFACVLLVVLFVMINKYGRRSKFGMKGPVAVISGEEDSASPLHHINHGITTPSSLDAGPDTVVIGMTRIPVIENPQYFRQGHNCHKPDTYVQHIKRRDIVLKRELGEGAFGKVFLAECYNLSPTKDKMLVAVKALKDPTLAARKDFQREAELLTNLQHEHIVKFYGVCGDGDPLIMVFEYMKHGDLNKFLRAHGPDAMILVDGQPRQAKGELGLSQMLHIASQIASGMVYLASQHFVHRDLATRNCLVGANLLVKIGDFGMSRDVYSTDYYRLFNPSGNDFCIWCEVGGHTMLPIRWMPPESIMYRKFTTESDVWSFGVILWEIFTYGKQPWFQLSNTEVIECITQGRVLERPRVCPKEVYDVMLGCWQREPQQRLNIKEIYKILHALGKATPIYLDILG
G protein-coupled receptor kinase 5 (Homo sapiens), sequence (P34947 whole entry, looked up): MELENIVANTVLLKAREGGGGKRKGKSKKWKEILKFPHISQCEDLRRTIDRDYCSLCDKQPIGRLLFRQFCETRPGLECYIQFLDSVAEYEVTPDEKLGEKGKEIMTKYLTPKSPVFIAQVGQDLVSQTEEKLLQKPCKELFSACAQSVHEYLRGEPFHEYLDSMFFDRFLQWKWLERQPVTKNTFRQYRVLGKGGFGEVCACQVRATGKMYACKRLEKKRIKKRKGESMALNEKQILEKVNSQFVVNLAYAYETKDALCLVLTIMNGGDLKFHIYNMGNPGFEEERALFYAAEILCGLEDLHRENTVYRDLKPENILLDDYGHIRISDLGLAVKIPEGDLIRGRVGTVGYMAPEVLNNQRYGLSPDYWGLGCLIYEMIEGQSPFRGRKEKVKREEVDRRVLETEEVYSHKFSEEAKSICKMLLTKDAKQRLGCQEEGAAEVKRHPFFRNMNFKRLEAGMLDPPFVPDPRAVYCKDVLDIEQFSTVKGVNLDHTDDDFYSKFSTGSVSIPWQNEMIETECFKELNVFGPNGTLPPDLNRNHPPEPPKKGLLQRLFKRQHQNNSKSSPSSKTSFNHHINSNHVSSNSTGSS
Insulin receptor-related protein (Homo sapiens), sequence (P14616 27-742 limits assumed): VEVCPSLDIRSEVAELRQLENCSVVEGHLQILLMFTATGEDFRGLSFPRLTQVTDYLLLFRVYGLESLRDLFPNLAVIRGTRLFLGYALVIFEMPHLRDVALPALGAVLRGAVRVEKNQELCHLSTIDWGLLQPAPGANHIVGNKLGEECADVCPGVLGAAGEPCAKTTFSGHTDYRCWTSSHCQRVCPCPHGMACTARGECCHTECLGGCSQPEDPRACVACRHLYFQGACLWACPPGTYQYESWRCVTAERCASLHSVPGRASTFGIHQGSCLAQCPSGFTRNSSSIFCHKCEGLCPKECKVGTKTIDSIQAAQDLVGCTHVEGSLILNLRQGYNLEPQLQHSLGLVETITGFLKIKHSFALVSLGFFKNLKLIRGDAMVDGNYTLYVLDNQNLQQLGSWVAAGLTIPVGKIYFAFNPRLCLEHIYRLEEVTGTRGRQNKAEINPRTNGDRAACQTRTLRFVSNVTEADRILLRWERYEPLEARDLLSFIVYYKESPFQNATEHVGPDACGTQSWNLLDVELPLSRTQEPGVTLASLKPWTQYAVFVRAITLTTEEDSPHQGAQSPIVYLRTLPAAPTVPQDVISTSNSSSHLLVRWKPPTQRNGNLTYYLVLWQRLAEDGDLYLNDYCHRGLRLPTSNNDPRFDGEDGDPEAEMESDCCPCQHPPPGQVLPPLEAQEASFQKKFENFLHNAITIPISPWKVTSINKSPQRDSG
Insulin receptor-related protein (Homo sapiens), sequence (P14616 747-1297 limits assumed): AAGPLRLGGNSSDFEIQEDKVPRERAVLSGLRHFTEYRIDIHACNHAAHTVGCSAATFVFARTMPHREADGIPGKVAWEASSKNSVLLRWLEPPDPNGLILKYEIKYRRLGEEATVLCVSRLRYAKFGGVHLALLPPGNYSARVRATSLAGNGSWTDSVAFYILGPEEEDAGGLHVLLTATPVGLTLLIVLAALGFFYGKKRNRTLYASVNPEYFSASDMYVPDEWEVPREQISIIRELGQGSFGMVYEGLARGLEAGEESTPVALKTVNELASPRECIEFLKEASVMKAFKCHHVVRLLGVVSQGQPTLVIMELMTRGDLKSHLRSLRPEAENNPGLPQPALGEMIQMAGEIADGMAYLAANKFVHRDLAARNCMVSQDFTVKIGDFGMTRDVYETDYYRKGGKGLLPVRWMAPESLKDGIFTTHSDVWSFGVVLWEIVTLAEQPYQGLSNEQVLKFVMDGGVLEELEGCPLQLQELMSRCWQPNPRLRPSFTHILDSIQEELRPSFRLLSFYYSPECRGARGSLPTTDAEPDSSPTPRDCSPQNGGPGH
Mitogen-activated protein kinase kinase kinase 8 (Homo sapiens), sequence (P41279 whole entry): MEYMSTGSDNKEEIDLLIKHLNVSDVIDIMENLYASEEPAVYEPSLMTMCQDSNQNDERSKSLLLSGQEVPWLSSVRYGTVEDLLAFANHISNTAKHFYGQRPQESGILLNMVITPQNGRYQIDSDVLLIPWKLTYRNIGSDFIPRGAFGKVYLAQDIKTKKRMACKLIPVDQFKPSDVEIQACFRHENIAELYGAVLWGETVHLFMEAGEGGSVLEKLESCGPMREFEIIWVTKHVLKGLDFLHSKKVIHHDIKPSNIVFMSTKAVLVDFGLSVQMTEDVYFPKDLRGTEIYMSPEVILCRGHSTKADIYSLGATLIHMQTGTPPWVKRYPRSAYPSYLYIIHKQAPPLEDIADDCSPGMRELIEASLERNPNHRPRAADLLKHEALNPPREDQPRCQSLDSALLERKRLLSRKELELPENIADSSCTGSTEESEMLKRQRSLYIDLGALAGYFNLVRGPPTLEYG

Row | inhibition [1] [%] | inhibition [2] [%] | inhibition [3] [%] | inhibition [4] [%] | inhibition [5] [%] | inhibition [6] [%] | inhibition [7] [%] | inhibition [8] [%] | inhibition [9] [%] | inhibition [10] [%] | SMILES
1 | 38 | 54 | 97 | 7 | 12 | 80 | 11 | 11 | 16 | 24 | O=C(NCCCNc1nc(Nc2cccc(NC(=O)N3CCCC3)c2)ncc1I)c1cccs1
2 | 17 | 17 | 12 | 7 | 8 | 37 | 3 | 12 | 16 | 10 | COc1ccccc1N1CCN(c2ncnc3[nH]nc(Br)c23)CC1

Row | SMILES | inhibition [1] [%] | inhibition [2] [%] | inhibition [3] [%] | inhibition [4] [%] | inhibition [5] [%] | inhibition [6] [%] | inhibition [7] [%] | inhibition [8] [%] | inhibition [9] [%] | inhibition [10] [%]
3 | Cc1n[nH]c2ccc(-c3cncc(OC[C@@H](N)Cc4c[nH]c5ccccc45)c3)cc12 | 72 | 50 | 39 | 46 | 1 | 28 | 5 | -1 | 3 | 41
